From ChEMBL document CHEMBL3045357, “DNA adducts as biomarkers for oxidative and genotoxic stress from pesticides in crop plants” (J Agric Food Chem, 2008) come the findings set out here.

Each structure is given as a SMILES string.

Format in all cases: organism-based
Common to all, as to conditions: in vivo, other, 336 h

The subject of data set [1] is Cucumis sativus. Put plainly: Genotoxicity in Cucumis sativus (cucumber) exposed to compound through spray 4 times over 2 weeks assessed as relative adduct level A3 measured per 10^9 nucleotides using HX-dG internal standard using [32P]labeling based autoradiography relative to untreated control. Put shortly:
(§1)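 Plants (2–6 weeks grown), groups of 2–4, sprayed 4 times over 2 weeks with formulations diluted per label (chlorothalonil 1:256, carbaryl 1:64 in water); controls water-sprayed. DNA from 1 g leaf via DNeasy Maxi kit. 10 µg DNA digested with micrococcal nuclease/spleen phosphodiesterase (4 h, 37 °C), NP1-enriched (45 min, 37 °C), labelled with [γ-32P]ATP/T4 kinase (45 min, 37 °C).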

Data set [2] concerns Cucumis sativus. Description: Genotoxicity in Cucumis sativus (cucumber) exposed to compound through spray 4 times over 2 weeks assessed as relative adduct level A2 measured per 10^9 nucleotides using HX-dG internal standard using [32P]labeling based autoradiography relative to untreated control. Put shortly: as §1
Data set [3] has as its system Cucumis sativus. Put plainly: Genotoxicity in Cucumis sativus (cucumber) exposed to compound through spray 4 times over 2 weeks assessed as relative adduct level A1 measured per 10^9 nucleotides using HX-dG internal standard using [32P]labeling based autoradiography relative to untreated control. An outline of the steps:
as §1

Data set [4] deals with Phaseolus vulgaris. Put plainly: Genotoxicity in Phaseolus vulgaris (bush beans) exposed to compound through spray 4 times over 2 weeks assessed as relative adduct level A6 measured per 10^9 nucleotides using HX-dG internal standard using [32P]labeling based autoradiography relative to untreated control. An outline of the steps: as §1
Data set [5] relates to Phaseolus vulgaris. Put plainly: Genotoxicity in Phaseolus vulgaris (bush beans) exposed to compound through spray 4 times over 2 weeks assessed as relative adduct level A5 measured per 10^9 nucleotides using HX-dG internal standard using [32P]labeling based autoradiography relative to untreated control. An outline of the steps:
as §1

For data set [6], the system named is Phaseolus vulgaris. Put plainly: Genotoxicity in Phaseolus vulgaris (bush beans) exposed to compound through spray 4 times over 2 weeks assessed as relative adduct level A4 measured per 10^9 nucleotides using HX-dG internal standard using [32P]labeling based autoradiography relative to untreated control. Put shortly:
as §1

For data set [7], the system named is Phaseolus vulgaris. Description: Genotoxicity in Phaseolus vulgaris (bush beans) exposed to compound through spray 4 times over 2 weeks assessed as relative adduct level A3 measured per 10^9 nucleotides using HX-dG internal standard using [32P]labeling based autoradiography relative to untreated control. Put shortly:
as §1

In data set [8] the test system is Phaseolus vulgaris. Description: Genotoxicity in Phaseolus vulgaris (bush beans) exposed to compound through spray 4 times over 2 weeks assessed as relative adduct level A4 measured per 10^9 nucleotides using [32P]labeling based autoradiography relative to untreated control. An outline of the steps: as §1
Data set [9] concerns Glycine max. Description: Genotoxicity in Glycine max (soybean) exposed to compound through spray 4 times over 2 weeks assessed as relative adduct level A6 measured per 10^9 nucleotides using HX-dG internal standard using [32P]labeling based autoradiography relative to untreated control. Put shortly:
as §1

Data set [10] deals with Glycine max. Description: Genotoxicity in Glycine max (soybean) exposed to compound through spray 4 times over 2 weeks assessed as relative adduct level A5 measured per 10^9 nucleotides using HX-dG internal standard using [32P]labeling based autoradiography relative to untreated control. Put shortly:
as §1

The test system of data set [11] is Glycine max. Description: Genotoxicity in Glycine max (soybean) exposed to compound through spray 4 times over 2 weeks assessed as relative adduct level A3 measured per 10^9 nucleotides using HX-dG internal standard using [32P]labeling based autoradiography relative to untreated control. An outline of the steps:
as §1

Data set [12] has as its system Glycine max. Description: Genotoxicity in Glycine max (soybean) exposed to compound through spray 4 times over 2 weeks assessed as relative adduct level A6 measured per 10^9 nucleotides using [32P]labeling based autoradiography relative to untreated control. Put shortly: as §1
For data set [13], the system named is Glycine max. Put plainly: Genotoxicity in Glycine max (soybean) exposed to compound through spray 4 times over 2 weeks assessed as relative adduct level A5 measured per 10^9 nucleotides using [32P]labeling based autoradiography relative to untreated control. An outline of the steps:
as §1

In data set [14] the test system is Glycine max. Description: Genotoxicity in Glycine max (soybean) exposed to compound through spray 4 times over 2 weeks assessed as relative adduct level A3 measured per 10^9 nucleotides using [32P]labeling based autoradiography relative to untreated control. An outline of the steps: as §1
Data set [15] has as its system Cucurbita pepo. Put plainly: Genotoxicity in Cucurbita pepo (pumpkin) exposed to compound through spray 4 times over 2 weeks assessed as relative adduct level A5 measured per 10^9 nucleotides using HX-dG internal standard using [32P]labeling based autoradiography relative to untreated control. An outline of the steps:
as §1

The subject of data set [16] is Cucurbita pepo. Put plainly: Genotoxicity inCucurbita pepo (pumpkin) exposed to compound through spray 4 times over 2 weeks assessed as relative adduct level A4 measured per 10^9 nucleotides using HX-dG internal standard using [32P]labeling based autoradiography relative to untreated control. An outline of the steps: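 Plants grown 2-6 weeks, groups of 2-4 sprayed four times over 2 weeks with label-rate formulations; water-sprayed controls. Leaf DNA kit-extracted. 10 µg DNA digested with micrococcal nuclease/spleen phosphodiesterase 4 h at 37 °C. NP1-enriched, then labeled with [γ-32P]ATP/T4 kinase 45 min at 37 °C. 2D PEI-cellulose TLC, imager readout. Samples spiked with 50 fmol HX-dG standard.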

For data set [17], the system named is Cucurbita pepo. Description: Genotoxicity in Cucurbita pepo (pumpkin) exposed to compound through spray 4 times over 2 weeks assessed as relative adduct level A3 measured per 10^9 nucleotides using HX-dG internal standard using [32P]labeling based autoradiography relative to untreated control. An outline of the steps: as §1
For data set [18], the system named is Glycine max. Description: Genotoxicity in Glycine max (soybean) exposed to compound through spray 4 times over 2 weeks assessed as relative adduct level A1 measured per 10^9 nucleotides using HX-dG internal standard using [32P]labeling based autoradiography relative to untreated control. An outline of the steps:
as §1

The test system of data set [19] is Cucurbita pepo. Put plainly: Genotoxicity in Cucurbita pepo (pumpkin) exposed to compound through spray 4 times over 2 weeks assessed as relative adduct level A4 measured per 10^9 nucleotides using [32P]labeling based autoradiography relative to untreated control. An outline of the steps:
as §1

Data set [20] concerns Cucurbita pepo. Put plainly: Genotoxicity in Cucurbita pepo (pumpkin) exposed to compound through spray 4 times over 2 weeks assessed as relative adduct level A1 measured per 10^9 nucleotides using [32P]labeling based autoradiography relative to untreated control. Put shortly:
as §1

The next data set deals with Vitis vinifera. Put plainly: Genotoxicity in Vitis vinifera exposed to compound through spray 4 times over 2 weeks assessed as relative adduct level A1 measured per 10^9 nucleotides using HX-dG internal standard using [32P]labeling based autoradiography relative to untreated control. An outline of the steps:
as §1

Regarding `N#Cc1c(Cl)c(Cl)c(Cl)c(C#N)c1Cl` [CHLOROTHALONIL], the Activity with Cucumis sativus [1] is on record as 10667 cpm; with Cucumis sativus [2], 12506 cpm; in the data set with Cucumis sativus [3] it was 5420 cpm; with Phaseolus vulgaris [4], 6051 cpm; in the data set on Phaseolus vulgaris [5], 4410 cpm; in the data set on Phaseolus vulgaris [6], 2814 cpm. The Activity with Phaseolus vulgaris [7] turned out to be 5038 cpm; with Phaseolus vulgaris [8], 81; in the data set on Glycine max [9], 16472 cpm; with Glycine max [10] it was 4613 cpm; in the data set with Glycine max [11] it was 6932 cpm; in the data set on Glycine max [12] it was 324. The Activity in the data set with Glycine max [13] turned out to be 91; in the data set on Glycine max [14], 136; in the data set with Cucurbita pepo [15], 3195 cpm; in the data set on Cucurbita pepo [16], 679 cpm; with Cucurbita pepo [17] it was 3033 cpm; with Glycine max [18], 40547 cpm. Further, the Activity is 13 in the data set with Cucurbita pepo [19], 73 in the data set with Cucurbita pepo [20] and 2201 cpm in the data set on Vitis vinifera.
